Experimental data: ChEMBL document CHEMBL5104202, “Structure-Uptake Relationship Studies of Oxazolidinones in Gram-Negative ESKAPE Pathogens” (J Med Chem, 2022)
≈ marks a conversion by molar mass, not a printed value.

What was measured:
[1] = tested on: Escherichia coli; test: Antibacterial activity against efflux pump lacking/recombinant OM pore producing Escherichia coli incubated for 24 hrs by twofold serial dilution method; type: functional
Summary of the method: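 E. coli efflux-knockout/hyperporinated strain grown in M9 medium with 50 mM MOPS (pH 7.2) and 0.2% xylose. OM pore induced with 0.1% arabinose. Compounds come from 10 mM DMSO stocks and are twofold serially diluted in 96-well plates.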

[2] = tested on: Escherichia coli; test: Antibacterial activity against Escherichia coli SQ110 DTC G2032A incubated for 24 hrs by twofold serial dilution method; type: functional
Summary of the method: (§1)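 E. coli SQDTC (TolC-deficient, single rRNA operon) carrying LZD-resistant 23S rRNA substitutions. Compounds come from 10 mM DMSO stocks and are twofold serially diluted in 96-well plates.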

[3] = tested on: Pseudomonas aeruginosa; test: Antibacterial activity against wild type Pseudomonas aeruginosa assessed as inhibition of bacterial growth; type: functional, organism-based
[4] = tested on: Pseudomonas aeruginosa; test: Antibacterial activity against efflux pump lacking Pseudomonas aeruginosa assessed as inhibition of bacterial growth; type: functional, organism-based
[5] = tested on: Acinetobacter baumannii; test: Antibacterial activity against wild type Acinetobacter baumannii assessed as inhibition of bacterial growth; type: functional, organism-based
[6] = tested on: Escherichia coli; test: Antibacterial activity against efflux pump lacking/recombinant OM pore producing Escherichia coli assessed as inhibition of bacterial growth; type: functional, organism-based
[7] = tested on: Klebsiella pneumoniae; test: Antibacterial activity against multidrug resistant Klebsiella pneumoniae ATCC43816 assessed as inhibition of bacterial growth incubated for 24 hrs in MHI medium by twofold serial dilution method; details: ATCC43816, 24 h
[8] = tested on: Klebsiella aerogenes; test: Antibacterial activity against multidrug resistant Klebsiella aerogenes ATCC13048 assessed as inhibition of bacterial growth incubated for 24 hrs in M9-MOPS medium by twofold serial dilution method; type: functional
[9] = tested on: Acinetobacter baumannii; test: Antibacterial activity against efflux pump lacking/recombinant OM pore producing Acinetobacter baumannii incubated for 24 hrs by twofold serial dilution method; type: functional
Summary of the method: (§2)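 MICs by twofold serial dilution in 96-well plates from 10 mM DMSO stocks. Cultures grown in the indicated media; for E. coli, A. baumannii and P. aeruginosa, inducers were 0.1% arabinose, 1% arabinose and 0.1 mM IPTG respectively.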

[10] = tested on: Acinetobacter baumannii; test: Antibacterial activity against multidrug resistant Acinetobacter baumannii AYE assessed as inhibition of bacterial growth incubated for 24 hrs in MHI medium by twofold serial dilution method; type: functional
[11] = tested on: Acinetobacter baumannii; test: Antibacterial activity against multidrug resistant Acinetobacter baumannii Ab5075 assessed as inhibition of bacterial growth incubated for 24 hrs in MHI medium by twofold serial dilution method; type: functional
[12] = tested on: Acinetobacter baumannii; test: Antibacterial activity against multidrug resistant Acinetobacter baumannii AYE assessed as inhibition of bacterial growth incubated for 24 hrs in M9-MOPS medium by twofold serial dilution method; type: functional
[13] = tested on: Klebsiella pneumoniae; test: Antibacterial activity against multidrug resistant Klebsiella pneumoniae ATCC13883 assessed as inhibition of bacterial growth incubated for 24 hrs in MHI medium by twofold serial dilution method; type: functional
[14] = tested on: Acinetobacter baumannii; test: Antibacterial activity against multidrug resistant Acinetobacter baumannii Ab5075 assessed as inhibition of bacterial growth incubated for 24 hrs in M9-MOPS medium by twofold serial dilution method; type: functional
[15] = tested on: Pseudomonas aeruginosa; test: Antibacterial activity against multidrug resistant Pseudomonas aeruginosa BAA 2108 assessed as inhibition of bacterial growth incubated for 24 hrs in MHI medium by twofold serial dilution method; type: functional
[16] = tested on: Pseudomonas aeruginosa; test: Antibacterial activity against multidrug resistant Pseudomonas aeruginosa BAA 2109 assessed as inhibition of bacterial growth incubated for 24 hrs in […] medium by twofold serial dilution method; type: functional
[17] = tested on: Klebsiella pneumoniae; test: Antibacterial activity against multidrug resistant Klebsiella pneumoniae ATCC43816 assessed as inhibition of bacterial growth incubated for 24 hrs in MHI medium by twofold serial dilution method; type: functional
[18] = tested on: Escherichia coli; test: Antibacterial activity against efflux pump lacking Escherichia coli assessed as inhibition of bacterial growth; type: functional, organism-based
[19] = tested on: Staphylococcus aureus; test: Antibacterial activity against Staphylococcus aureus ATCC 25923 incubated for 24 hrs by twofold serial dilution method; type: functional; summary of the method: as §2
[20] = tested on: Pseudomonas aeruginosa; test: Antibacterial activity against efflux pump lacking/recombinant OM pore producing Pseudomonas aeruginosa incubated for 24 hrs by twofold serial dilution method; type: functional; summary of the method: as §2
[21] = tested on: Escherichia coli; test: Antibacterial activity against recombinant OM pore producing Escherichia coli assessed as inhibition of bacterial growth; type: functional, organism-based
[22] = tested on: Acinetobacter baumannii; test: Antibacterial activity against efflux pump lacking Acinetobacter baumannii assessed as inhibition of bacterial growth; type: functional, organism-based
[23] = tested on: Escherichia coli; test: Antibacterial activity against Escherichia coli SQ110 DTC incubated for 24 hrs by twofold serial dilution method; type: functional; summary of the method: as §2
[24] = tested on: Klebsiella pneumoniae; test: Antibacterial activity against multidrug resistant Klebsiella pneumoniae ATCC13883 assessed as inhibition of bacterial growth incubated for 24 hrs in M9-MOPS medium by twofold serial dilution method; type: functional
[25] = tested on: Escherichia coli; test: Antibacterial activity against Escherichia coli SQ110 incubated for 24 hrs by twofold serial dilution method; type: functional; summary of the method: as §2
[26] = tested on: Pseudomonas aeruginosa; test: Antibacterial activity against multidrug resistant Pseudomonas aeruginosa BAA 2108 assessed as inhibition of bacterial growth incubated for 24 hrs in M9-MOPS medium by twofold serial dilution method; type: functional
[27] = tested on: Escherichia coli; test: Antibacterial activity against Escherichia coli SQ110 DTC C2610A incubated for 24 hrs by twofold serial dilution method; type: functional; summary of the method: as §1
[28] = tested on: Pseudomonas aeruginosa; test: Antibacterial activity against efflux pump lacking/recombinant OM pore producing Pseudomonas aeruginosa assessed as inhibition of bacterial growth; type: functional, organism-based
[29] = tested on: Pseudomonas aeruginosa; test: Antibacterial activity against multidrug resistant Pseudomonas aeruginosa BAA 2109 assessed as inhibition of bacterial growth incubated for 24 hrs in MHI medium by twofold serial dilution method; type: functional
[30] = tested on: Escherichia coli; test: Antibacterial activity against wild type Escherichia coli assessed as inhibition of bacterial growth; type: functional, organism-based
[31] = tested on: Acinetobacter baumannii; test: Antibacterial activity against recombinant OM pore producing Acinetobacter baumannii assessed as inhibition of bacterial growth; type: functional, organism-based
[32] = tested on: Pseudomonas aeruginosa; test: Antibacterial activity against recombinant OM pore producing Pseudomonas aeruginosa assessed as inhibition of bacterial growth; type: functional, organism-based
[33] = tested on: Acinetobacter baumannii; test: Antibacterial activity against efflux pump lacking/recombinant OM pore producing Acinetobacter baumannii assessed as inhibition of bacterial growth; type: functional, organism-based
[34] = tested on: Klebsiella pneumoniae; test: Antibacterial activity against multidrug resistant Klebsiella pneumoniae ATCC43816 assessed as inhibition of bacterial growth incubated for 24 hrs in M9-MOPS medium by twofold serial dilution method; type: functional

| Structure (SMILES) | MIC [1] [µM] | MIC [2] [µM] | IC50 [3] [µM] | IC50 [4] [µM] | IC50 [5] [µM] | IC50 [6] [µM] | MIC [9] [µM] | IC50 [18] [µM] | MIC [19] [µM] | MIC [20] [µM] | IC50 [21] [µM] | IC50 [22] [µM] | MIC [23] [µM] | MIC [25] [µM] | MIC [27] [µM] | IC50 [28] [µM] | IC50 [30] [µM] | IC50 [31] [µM] | IC50 [32] [µM] | IC50 [33] [µM] | also measured |
| --- | --- | --- | --- | --- | --- | --- | --- | --- | --- | --- | --- | --- | --- | --- | --- | --- | --- | --- | --- | --- | --- |
| C[n+]1ccc(-c2ccc(-c3ccc(N4C[C@H](CO)OC4=O)cc3F)cc2)cc1 | 12.5 | 25 | > 100 | > 100 | > 100 | 0.5 | 50 | 0.5 | 12.5 | 12.5 | 1.7 | 64 | 3.12 | > 100 | 12.5 | > 100 | 15.4 | 10 | > 100 | 10.8 | MIC [7]: > 200 µM; MIC [8]: 50 µM; MIC [10]: > 200 µM; MIC [11]: > 200 µM; MIC [12]: > 200 µM; MIC [13]: > 200 µM; MIC [14]: 200 µM; MIC [15]: > 200 µM; MIC [16]: > 200 µM; MIC [17]: > 200 µM; MIC [24]: 100 µM; MIC [26]: > 200 µM; MIC [29]: > 200 µM; MIC [34]: > 200 µM |
| Nc1ncc(-c2ccc(N3C[C@H](CO)OC3=O)cc2F)cn1 | > 100 | 100 (≈ 30.4 µg/mL) | > 100 | > 100 | > 100 | 1.5 | 50 | 5.9 | 6.25 (≈ 1.9 µg/mL) | 12.5 | 2 | 53 | 25 (≈ 7.61 µg/mL) | > 100 | 50 (≈ 15.2 µg/mL) | 33 | > 100 | > 100 | > 100 | 53 |  |
| O=C1O[C@@H](CO)CN1c1ccc(-c2ccc(OC(F)(F)F)cc2)c(F)c1 | > 100 | > 100 | > 100 | 18.6 | > 100 | 18.8 | 25 | 17.2 | 6.25 (≈ 2.32 µg/mL) | > 100 | 76.9 | 16.3 | 100 (≈ 37.1 µg/mL) | > 100 | > 100 | 3.1 | > 100 | 25.6 | > 100 | 6.4 |  |
